UBC13 polyUb: inhibitors of human UBC13 polyubiquitin chain formation; P61088; inhibition, % at 20 µM; TR-FRET; 330,000 tested, 0.47% active; in the data active means inhibition above about 45%, passing the limit was not always enough
PfM18AAP inh-1: PfM18AAP enzyme inhibition | recombinant PfM18AAP, H-Glu-NHMec fluorogenic cleavage | inhibition, % at 7.35 µM | 290,000 tested, 1.2% active;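 active means inhibition above the campaign mean inhibition over all tested compounds plus 3 SD, cut at about 28% in these data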;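 further: 0% = plate median of test compound wells and 100% = 2 mM ZnCl2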
ZTA counter: ZTA (EBV) inhibition in EBNA-1 counter-screen; 320,000 tested, 0.15% active; ZTA-DNA binding, fluorescence polarization; P03206; AID 2234; inhibition, % at 11 µM; in the data active means inhibition above about 33%
PfGluPho inh: PfG6PD (Plasmodium falciparum) enzyme inhibition; PfGluPho enzyme, NADPH resazurin-diaphorase fluorescence; inhibition, % at 20 µM; 350,000 tested, 0.78% active; AID 504690;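 active means inhibition reaching at least a set limit at 20 µM in the primary screen, cut at about 59% in these data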;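 further: 0% = DMSO wells with substrate and 100% = DMSO wells lacking glucose-6-phosphate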
EBNA-1 inh: blocks EBNA-1 binding to DNA. 300,000 tested, 0.34% active. AID 1950. inhibition, % at 14.8 µM. EBNA-1 DNA binding, fluorescence polarization; in the data active means inhibition above about 28%
Apaf1 inhib: inhibitors of human Apaf-1 apoptosome; inhibition, % at 20 µM; AID 489030; 330,000 tested, 0.71% active; reconstituted apoptosome caspase-3 activity, DEVD-Rh110 fluorescence; active means inhibition of at least 40% at 20 µM;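 further: plate controls were DMSO wells for no effect and DEVD-CHO caspase inhibitor wells for full effect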
Target sequence (O14727 whole entry, looked up): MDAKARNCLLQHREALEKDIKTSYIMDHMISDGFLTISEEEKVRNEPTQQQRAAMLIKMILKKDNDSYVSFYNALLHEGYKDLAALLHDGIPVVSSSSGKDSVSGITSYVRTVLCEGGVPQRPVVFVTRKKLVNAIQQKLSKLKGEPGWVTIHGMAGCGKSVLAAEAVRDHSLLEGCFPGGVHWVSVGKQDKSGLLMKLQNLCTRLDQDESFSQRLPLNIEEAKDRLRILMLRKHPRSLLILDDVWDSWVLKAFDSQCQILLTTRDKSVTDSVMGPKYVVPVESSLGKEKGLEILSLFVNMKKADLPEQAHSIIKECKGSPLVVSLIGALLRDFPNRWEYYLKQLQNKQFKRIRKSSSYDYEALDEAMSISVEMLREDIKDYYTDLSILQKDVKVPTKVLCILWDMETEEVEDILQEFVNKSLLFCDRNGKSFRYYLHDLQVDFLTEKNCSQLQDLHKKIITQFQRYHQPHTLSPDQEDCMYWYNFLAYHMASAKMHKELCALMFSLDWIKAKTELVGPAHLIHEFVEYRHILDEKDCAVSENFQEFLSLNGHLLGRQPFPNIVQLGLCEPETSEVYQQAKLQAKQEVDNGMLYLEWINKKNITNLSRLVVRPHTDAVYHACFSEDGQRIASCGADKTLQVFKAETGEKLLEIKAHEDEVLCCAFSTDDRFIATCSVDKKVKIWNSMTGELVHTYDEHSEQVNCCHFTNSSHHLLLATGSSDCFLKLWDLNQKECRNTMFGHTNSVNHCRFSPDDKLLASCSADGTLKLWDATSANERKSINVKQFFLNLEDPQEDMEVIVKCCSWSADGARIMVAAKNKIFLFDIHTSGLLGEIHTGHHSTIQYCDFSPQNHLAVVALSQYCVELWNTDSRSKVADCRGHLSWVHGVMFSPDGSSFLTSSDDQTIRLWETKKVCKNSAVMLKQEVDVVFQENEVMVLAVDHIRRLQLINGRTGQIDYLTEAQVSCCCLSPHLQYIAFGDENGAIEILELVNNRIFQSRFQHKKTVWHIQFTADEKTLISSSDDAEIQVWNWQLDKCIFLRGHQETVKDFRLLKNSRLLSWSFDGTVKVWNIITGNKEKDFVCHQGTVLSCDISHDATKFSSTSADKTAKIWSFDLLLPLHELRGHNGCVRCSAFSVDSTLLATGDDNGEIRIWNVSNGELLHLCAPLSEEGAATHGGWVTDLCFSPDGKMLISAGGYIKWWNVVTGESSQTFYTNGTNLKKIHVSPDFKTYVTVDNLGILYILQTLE
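Assay system: Apoptosome proteins | Medium: pH 7.5 Hepes buffer with CHAPS, BSA, DTT | Also added: Cytochrome c and DEVD-Rh110 substrate | Times: 30 min plus 50 min, RT | Detection: Rhodamine 110 fluorescence at Ex 480/Em 540 nm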
PfM18AAP inh-2: confirmation of Plasmodium falciparum M18 aspartyl aminopeptidase inhibitors. shares compounds with PfM18AAP inh-1. recombinant PfM18AAP, H-Glu-NHMec fluorogenic cleavage. 2,400 tested, 28% active. inhibition, % at 7.35 µM. AID 2170;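 active means mean inhibition over replicate wells above the hit cutoff set for the earlier primary screen, cut at about 29% in these data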;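 further: 0% = median of test compound wells and 100% = 2 mM ZnCl2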
CTSL1 counter: Cathepsin L (human) inhibition, confirmation. shares compounds with PfM18AAP inh-1. purified cathepsin L1, Z-Leu-Arg-MCA fluorescence. inhibition, % at 5.96 µM. 2,400 tested, under 10 active;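 active means average inhibition across replicates above the hit cutoff set in the earlier primary screen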;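 further: 0% = median of test compound wells and 100% = Z-Phe-Ala-diazomethylketone 1 µM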
Apaf-1 inh conf: confirmation of Apaf-1 inhibitors | inhibition, % at 20 µM | 1,800 tested, 25% active | shares compounds with Apaf1 inhib | AID 504614 | reconstituted apoptosome, caspase-3 DEVD-Rh110 fluorescence;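 active means mean inhibition of at least 40% at 20 µM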;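 further: plate controls were DMSO wells for no effect and DEVD-CHO caspase inhibitor control wells for full effect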
Rh110 interf inh: interferes with Rh110 fluorescence, flagging false Apaf-1 inhibitors | shares compounds with Apaf1 inhib | Rh110 fluorescence interference, quenched caspase reaction | activation (fluorescence interference), % at 20 µM | 1,800 tested, under 10 active | AID 504615;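 active means signal rise of 40% or more at 20 µM, treated as a fluorescence artifact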
Apaf1 inh interf: Apaf-1 inhibitor counter-screen fluorescence artifact | shares compounds with Apaf1 inhib | 460 tested, under 10 active | AID 588538 | IC50, µM | fluorescence interference counterscreen, Apaf-1 assay format; call rule not given here
PfG6PD confirm: confirmation of Plasmodium falciparum G6PD inhibitors; shares compounds with PfGluPho inh; recombinant PfGluPho, NADPH-diaphorase-resazurin fluorescence; inhibition, % at 20 µM; 2,400 tested, 34% active;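 active means inhibition of at least 50% at 20 µM in any single replicate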;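 further: 0% = DMSO with substrate and 100% = DMSO lacking glucose-6-phosphate substrate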
Diaphorase 10uM: diaphorase inhibition or oxidation at 10 uM NADPH; shares compounds with PfGluPho inh; diaphorase-coupled resazurin reduction, fluorescence, NADPH 10 uM; inhibition, % at 20 µM; 820 tested, 39% active;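 active means average inhibition reaching 50% or more with the compound at 20 µM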;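 further: resorufin red fluorescence formed as diaphorase reduces resazurin using NADPH; 0% = DMSO with enzyme and 100% = DMSO without enzyme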
Diaphorase 30uM: counter-screen for P. falciparum G6PD inhibitors: diaphorase inhibitors, oxidizers; shares compounds with PfGluPho inh; Diaphorase/resazurin coupled assay, resorufin fluorescence, 30 uM NADPH; inhibition, % at 20 µM; 820 tested, 29% active;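 active means inhibition averaging 50% or more, tested at 20 µM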;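 further: 0% = DMSO with enzyme and 100% = DMSO wells lacking diaphorase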
An asterisk follows results filed as active; . = no result shown. In the library only some 2.9% were active in any assay of this set; here they are far more common.

SMILES | UBC13 polyUb | PfM18AAP inh-1 | ZTA counter | PfGluPho inh | EBNA-1 inh | Apaf1 inhib | PfM18AAP inh-2 | CTSL1 counter | PfG6PD confirm | Diaphorase 10uM | Diaphorase 30uM | others
CCCn1c(SCC(=O)NNC(=O)c2ccc(OC)cc2)nnc1C(C)C | 0.7 | -10.9 | 5.8 | -9.8 | 10.5 | 2.7 | . | . | . | . | .
CC1=CC(C)(C)N2C(=O)C3(C(C#N)=C(N)Oc4cc(O)ccc43)c3c(C)c(C)cc1c32 (stereo unspecified) | 17.9 | 5.0 | 12.6 | 6.3 | 8.9 | 15.0 | . | . | . | . | .
S=c1[nH]nc(-c2ccccc2Cl)n1CC1CCCO1 (stereo unspecified) | -4.3 | 5.2 | 11.1 | 11.4 | -11.8 | -6.9 | . | . | . | . | .
Cc1ccc(S(=O)(=O)N2CCOCC2)cc1NC(=O)CN1CCN(c2ccc(O)cc2)CC1 | 4.4 | 34.3* | 5.9 | 64.7* | -1.7 | 5.2 | 7.7 | 0.0 | 22.8 | . | .
C[C@H](NC(=O)c1cc2c(cn1)[nH]c1ccccc12)C(=O)O | 5.7 | 50.9* | . | 97.7* | . | 5.3 | 27.3 | 6.4 | 62.2* | -4.0 | -11.1
COC(=O)C1=C(C)N(CC2CC2)C(=NCc2cc(OC)c(OC)c(OC)c2)N[C@H]1c1ccccc1 | 4.4 | -7.0 | -18.3 | -1.3 | -2.2 | -4.0 | . | . | . | . | .
Cc1ccc(-c2csc3n[nH]c(=S)n23)cc1 | -0.2 | 63.4* | -8.9 | 62.6* | 4.8 | -6.3 | 51.9* | -0.4 | 40.3 | . | .
CC(NC(=O)c1sc2cc([N+](=O)[O-])ccc2c1Cl)C(C)(C)C (stereo unspecified) | 8.8 | 38.2* | 9.9 | 97.3* | -15.3 | -5.6 | 30.8* | 1.6 | 70.0* | 0.3 | -2.6
NC(=O)c1nsc(C(=O)N(c2cccc(F)c2)C(C(=O)NCC2CCCO2)c2ccc3ncccc3c2)c1N (stereo unspecified) | 33.3 | 7.7 | 7.2 | -8.7 | 6.9 | 2.0 | . | . | . | . | .
COc1cc(/C=C2\CC/C(=C\c3cc(OC)c(O)c(OC)c3)C2=O)cc(OC)c1O | -93.2 | 50.8* | -0.1 | 63.1* | -3.3 | 23.3 | 47.9* | -0.6 | 67.2* | 18.4 | 17.1
Cc1sc(NC(=O)Nc2ccccc2)c(C(N)=O)c1C | 25.9 | 36.6* | -3.2 | 73.8* | -0.2 | -1.4 | 4.9 | -0.2 | 26.6 | . | .
COc1cc(OC)c(C2CC(=O)N3CN(c4ccccc4)CSC3=C2C#N)cc1OC (stereo unspecified) | -3.5 | 38.7* | 13.4 | 80.9* | 9.2 | 6.1 | 19.2 | 2.8 | 58.5* | -5.0 | -2.9
Cc1cc(CN2CCC(n3nccc3NC(=O)c3ccccc3C)CC2)n[nH]1 | 3.5 | -0.3 | -0.4 | -24.6 | 0.3 | 1.8 | . | . | . | . | .
COc1ccc(S(=O)(=O)N(C)C)cc1NC(=O)COC(=O)c1nn(C)c(=O)c2ccccc12 | 10.3 | -1.2 | 7.1 | -11.1 | -6.5 | -9.6 | . | . | . | . | .
COc1ncnc2c1oc1nc(C)c3c(c12)CC(C)(C)OC3 | 1.9 | -1.5 | -5.7 | 12.2 | 0.5 | -3.1 | . | . | . | . | .
CCc1ccc(-c2csc3[n+]2CCN3C(C)=O)cc1 | -0.2 | 19.0 | -5.3 | 54.8 | 6.2 | -16.5 | . | . | . | . | .
COc1ccc(-n2c(SCC#N)nc3c(sc(=S)n3-c3ccccc3)c2=O)c(OC)c1 | -1.9 | 34.8* | 4.2 | 91.0* | 5.8 | 11.0 | 23.0 | 3.0 | 41.3 | . | .
Cc1cc(NC(=S)Nc2cccc3ccccc23)n[nH]1 | 10.0 | 4.4 | 18.8 | 7.8 | 4.3 | -3.3 | . | . | . | . | .
COc1cc(/C=N/Nc2nncn2N)ccc1OCc1c(C)no[n+]1[O-] | -2.5 | 51.4* | -5.3 | 82.1* | 7.0 | -4.2 | -5.7 | 4.6 | 62.7* | 34.4 | 23.9
O=C(CCc1ccc(O)c(O)c1)N/N=C/c1cc2c(cc1[N+](=O)[O-])OCO2 | 0.1 | 75.9* | . | 68.3* | . | 11.7 | 51.3* | -1.4 | 65.2* | 32.8 | 16.7
COc1ccc(S(=O)(=O)Nc2cc(SCC(=O)O)c(O)c3ccccc23)cc1 | -40.8 | 32.7* | 13.0 | 110.4* | -15.3 | 85.5* | -0.3 | -1.8 | 95.8* | 42.5 | 33.4 | Apaf-1 inh conf=41.0*;Rh110 interf inh=5.0;Apaf1 inh interf=>100
CCOC(=O)C1CCN(C(=S)NC2CC3C=CC2C3)CC1 (stereo unspecified) | 1.2 | -8.9 | -7.3 | 2.4 | 1.1 | -6.0 | . | . | . | . | .
CC(C)C(c1nnnn1Cc1ccc(F)cc1)N1CCN(c2ccc(O)cc2)CC1 (stereo unspecified) | -4.7 | 31.9* | -13.8 | 63.7* | -18.9 | 7.0 | -11.4 | 0.5 | 18.6 | . | .
COc1ccc(/C=N/Nc2ccc([N+](=O)[O-])cc2)cc1O | -147.7 | 48.0* | 10.7 | 80.6* | 9.1 | 13.2 | 9.6 | 7.1 | 13.3 | . | .
O=C(c1cccc(S(=O)(=O)N2CCc3ccccc3C2)c1)N1CCN(c2ccc(O)cc2)CC1 | 4.5 | 35.6* | -7.7 | 65.9* | 6.9 | 8.0 | -4.8 | 4.2 | 25.7 | . | .
COC(=O)C1=C(C)N(Cc2ccccc2)C(=S)N[C@H]1c1cccc(F)c1 | 15.3 | -0.1 | -5.5 | -11.2 | -3.6 | 6.6 | . | . | . | . | .
C#CCOCCOCCOCCNc1nc(N2CCN(C(=O)Cn3cc(CCCCN)nn3)CC2)nc(N2CCN(C(=O)[C@H](C(C)C)n3cc(CCO)nn3)CC2)n1 | 5.9 | -11.2 | 2.4 | 4.6 | 9.0 | 4.3 | . | . | . | . | .
Nc1ccc(C(=O)Oc2ccc([N+](=O)[O-])cc2)c(O)c1 | -4.5 | 18.8 | -0.7 | . | 4.0 | -1.5 | -52.2 | -2.6 | . | . | .
CCOC(=O)/C=C1/SCC(=O)N1CC(=O)Nc1ccc2c(c1)CCC2 | . | . | . | -3.2 | . | . | . | . | . | . | .
O=[N+]([O-])c1ccc(N/N=C/c2ccc(O)c(O)c2O)c(S(=O)(=O)N2CCOCC2)c1 | -105.7 | 36.9* | . | 66.5* | . | 62.7* | -29.2 | -7.0 | 61.9* | 30.4 | 28.3 | Apaf-1 inh conf=43.0*;Rh110 interf inh=9.3;Apaf1 inh interf=>100

Screening data: PubChem BioAssay, several laboratories
